Source: PubChem BioAssay (Johns Hopkins Ion Channel Center)
A selection: hits, their analogues and other compounds. The true share with any hit is near 3.7%.
KCNK9 inh = blocks the human KCNK9 two-pore domain potassium channel; Q9NPC2; HEK293 KCNK9, FluxOR thallium flux fluorescence; hits give low values; B-score at 10 µM; hit rate 1.2% among 310,000; AID 488922;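 active = ratio B-score over 3 SD below the library mean, with starting fluorescence within 5 SD of its mean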;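 note: negative B-score means less thallium flux so channel inhibition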
Kir21 block = Kir2.1 (mouse) channel inhibition | HEK293-Kir2.1, FluxOR thallium flux fluorescence; hits give low values | P35561 | B-score at 10 µM | AID 1672 | hit rate 0.85% among 310,000;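 active = fluorescence ratio B-score at or below minus 3 SD of library scores, with starting-brightness B-score within 2 SD, cut at about -4.2 in these data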;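 note: channel flux triggered by added potassium and thallium sulfate stimulus; B-score of peak minus minimum fluorescence over baseline after thallium stimulus; more negative B-score means stronger Kir2.1 block with less thallium influx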
KCNK3 block = human KCNK3 channel inhibition, primary screen. CHO-KCNK3 thallium flux, FluxOR fluorescence; hits give low values. B-score at 10 µM. hit rate 0.84% among 340,000. AID 602410;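 active = B-score under library mean minus 4 SD, starting fluorescence ratio at most library mean plus 5 SD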;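 note: more negative B-score means stronger inhibition of thallium flux through KCNK3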
KCNQ1 act = potentiates or activates the human KCNQ1 potassium channel | hit rate 0.35% among 310,000 | CHO-K1 KCNQ1, thallium flux FluxOR fluorescence; hits give high values | B-score at 10 µM | P51787;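 active = fluorescence ratio B-score, a plate-corrected score, at least three library SD, with initial intensity B-score within 5 SD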
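assay system = KCNQ1-transfected CHO-K1 cells | medium = assay buffer with matched DMSO | probe or stimulus = depolarizing K+/Tl+ stimulus, K2SO4 and Tl2SO4 each 12.5 mM in 5x stock | dosing = single dose | incubation = dye 90 min, compound 20 min, room temperature | detection = kinetic FluxOR fluorescence, 10 s baseline plus 110 s post-stimulus | evaluation = ratio B score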
hERG rescue = hERG (human) protection from proarrhythmic block. activation (rescue from dofetilide block), less the hit threshold, % at 10 µM. hit rate 0.51% among 310,000. Q12809. AID 1511. CHO-hERG, FluxOR thallium flux, dofetilide IC70 present;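 active = activation above the mean of controls blocked by dofetilide plus 5 SD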;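 note: thallium influx through hERG after potassium depolarization seen as dye fluorescence rise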
Target sequence (Q12809 whole entry, looked up): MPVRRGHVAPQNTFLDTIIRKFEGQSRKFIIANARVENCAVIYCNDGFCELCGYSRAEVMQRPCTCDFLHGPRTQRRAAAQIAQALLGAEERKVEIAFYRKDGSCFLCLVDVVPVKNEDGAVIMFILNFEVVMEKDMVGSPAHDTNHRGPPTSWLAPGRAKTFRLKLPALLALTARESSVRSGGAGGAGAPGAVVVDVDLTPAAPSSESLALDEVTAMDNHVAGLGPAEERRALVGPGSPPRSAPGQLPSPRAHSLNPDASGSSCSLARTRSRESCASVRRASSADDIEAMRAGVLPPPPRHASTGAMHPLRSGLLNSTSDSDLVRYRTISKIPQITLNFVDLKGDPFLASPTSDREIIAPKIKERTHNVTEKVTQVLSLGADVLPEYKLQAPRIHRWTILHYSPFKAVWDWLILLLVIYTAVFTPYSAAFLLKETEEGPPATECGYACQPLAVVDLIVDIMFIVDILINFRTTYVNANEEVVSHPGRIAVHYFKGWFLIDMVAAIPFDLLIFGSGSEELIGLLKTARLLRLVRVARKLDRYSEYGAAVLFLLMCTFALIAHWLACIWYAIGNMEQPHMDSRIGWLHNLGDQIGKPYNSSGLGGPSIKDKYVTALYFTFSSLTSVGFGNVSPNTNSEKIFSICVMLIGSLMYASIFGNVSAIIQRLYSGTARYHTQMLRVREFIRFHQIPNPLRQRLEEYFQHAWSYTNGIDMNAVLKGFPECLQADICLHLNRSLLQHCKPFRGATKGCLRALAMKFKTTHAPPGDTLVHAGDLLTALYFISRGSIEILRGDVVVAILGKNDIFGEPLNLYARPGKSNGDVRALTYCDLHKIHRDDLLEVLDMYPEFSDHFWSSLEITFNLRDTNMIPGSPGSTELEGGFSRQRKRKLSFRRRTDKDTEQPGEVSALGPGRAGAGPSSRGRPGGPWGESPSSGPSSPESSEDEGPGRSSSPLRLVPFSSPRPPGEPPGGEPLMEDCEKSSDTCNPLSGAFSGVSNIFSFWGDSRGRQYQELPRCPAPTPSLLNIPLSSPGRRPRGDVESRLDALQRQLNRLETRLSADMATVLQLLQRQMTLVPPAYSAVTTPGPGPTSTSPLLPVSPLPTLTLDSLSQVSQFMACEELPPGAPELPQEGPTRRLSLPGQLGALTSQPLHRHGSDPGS
KCNQ1 inh = inhibitors of human KCNQ1 potassium channel; P51787; CHO-K1 KCNQ1, FluxOR thallium flux fluorescence; hits give high values; B-score at 10 µM; hit rate 1.3% among 310,000; AID 2642;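 active = compounds whose thallium flux B-score, printed positive for inhibition, exceeds three library SD while starting fluorescence stays within three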;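 note: channel opened by potassium depolarization with thallium stimulus after 20 min compound exposure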
The depositor's hits bear a star; i = inactive; / = no result given.

SMILES	KCNK9 inh	Kir21 block	KCNK3 block	KCNQ1 act	hERG rescue	KCNQ1 inh
CCOC(=O)c1c(-c2ccccc2)oc2ccc(OCC(O)CNCCN(C)C)cc12 (stereo unspecified)	i	-5.2*	i	i	-11	i
Oc1ccc2ccccc2c1-c1sc(Nc2ccccc2)n[n+]1-c1ccc(F)cc1	i	-0.32	i	i	-22	9*
O=c1ccccn1Cc1c(F)cccc1Cl	i	-0.89	i	i	5.2*	i
Cc1ccc(C(=O)CC(=O)COc2ccc(Cl)cc2)cc1	i	0.12	i	17*	-11	i
O=C(NC(=S)Nc1ccc(CN2CCOCC2)cc1)c1ccc(-c2cccc(Cl)c2)o1	i	3.1	i	20*	-3	i
CCCSc1nc(N)nc(-c2cccs2)c1C#N	-6.9*	-0.28	i	i	-11	i
CC1(C)NC(=O)N(CCOCCOc2ccccc2-c2ccccc2)C1=O	i	-5.4*	i	i	-10	i
COc1cc2cc(C(c3nnnn3C3CCCC3)N3CCc4ccccc43)c(=O)[nH]c2cc1OC (stereo unspecified)	i	-1.1	i	i	-6	i
Cc1cc(-c2cc(-c3ccc(Cl)cc3)nc(N)c2C#N)co1	i	-4.9*	i	i	-15	i
COc1cc([N+](=O)[O-])ccc1NC(=O)COC(=O)c1c[nH]c(=O)[nH]c1=O	/	/	i	/	/	/
COc1ccc(C(OCC(O)CNCCc2ccccc2)c2ccc(OC)cc2)cc1 (stereo unspecified)	i	-6.7*	i	i	-15	i
Cc1cccc(CN2[C@@H](CC(C)C)COCCS2(=O)=O)c1	i	-0.67	i	i	-12	i
COc1cc(C)c(C(C)C)cc1S(=O)(=O)NC1CC(C)(C)NC(C)(C)C1	i	-1.5	i	i	5.7*	i
CCN(C/C=C/c1ccccc1OC)Cc1ccccc1	i	-4.8*	i	i	1	i
CCc1nc(SCC(=O)N2c3ccccc3CC2C)c2c(C)c(C)sc2n1 (stereo unspecified)	i	0.97	i	i	-13	6*
COC(=O)c1[nH]c2ccc(Br)cc2c1NC(=O)CN1CCCc2ccccc21	i	-0.46	i	i	-3	6*
CCCCCCCCCCCC(=O)NC(C(=O)O)C(O)c1ccccc1 (stereo unspecified)	i	-0.05	i	i	-5	i
COc1cc(C(=O)N2CCN(c3ccccc3)CC2)c2ccccc2n1	/	/	i	/	/	/
COc1ccccc1CNC(=O)CN(C)S(=O)(=O)c1ccc(F)cc1	i	-0.11	i	i	-7	i
Cc1ccc(C2=NN(C(=O)c3ccccc3F)C(c3ccccc3F)C2)cc1 (stereo unspecified)	i	0	i	i	-5	7*
COc1ccc(-c2noc(CCC(=O)N3CCN(c4ccc(Cl)cc4)CC3)n2)cc1	/	/	i	/	/	/
CSc1nc2ccc3nc(NC(=O)c4ccc(C)cc4)sc3c2s1	i	-1.6	i	i	-6	i
COc1ccccc1CC(NC(C)=O)C(=O)NC1CCN(C(=O)Nc2ccc(F)cc2)CC1 (stereo unspecified)	i	1.9	i	i	-16	i
CCOC(=O)c1cc(-c2ccccc2)sc1NC(=O)C(C)N1C(=O)c2ccccc2C1=O (stereo unspecified)	-8*	0.72	i	i	-3	i
Cc1ccc(S[C@@H](CCN2CC[C@H](C(C)(C)C)CCC2=O)c2ccccc2)cc1	i	-0.9	i	i	-6	7*
COc1ccc2nc(SCC(=O)NCC(F)(F)F)[nH]c2c1	i	-0.95	i	i	5.2*	i
Cc1cc(-c2ccc(S(=O)(=O)N3CCN(C)CC3)s2)on1	i	-0.89	i	i	-5	i
CC(C)N1CCc2c(sc(NC(=O)c3cc(-c4cccs4)nc4ccccc34)c2C(N)=O)C1	-6.9*	-1.1	i	i	-47	i
Cc1cc(Cl)ccc1OCC(=O)NNC(=O)CCOc1ccccc1	/	/	i	/	/	/
COc1ccc(NC(=O)Nc2cccc3ccccc23)cc1S(N)(=O)=O	i	-0.4	i	i	-8	i
